Drawing on ChEMBL document CHEMBL1817556, “Substituted lactam and cyclic azahemiacetals modulate Pseudomonas aeruginosa quorum sensing” (Bioorg Med Chem, 2011), this text covers Activity and IC50 for five molecules.

In experiment [1] the target is T1, Acyl-homoserine-lactone synthase (Pseudomonas aeruginosa (strain ATCC 15692 / PAO1 / 1C / PRS 101 / LMG12228)) (UniProt P33883).
T1 sequence (whole entry): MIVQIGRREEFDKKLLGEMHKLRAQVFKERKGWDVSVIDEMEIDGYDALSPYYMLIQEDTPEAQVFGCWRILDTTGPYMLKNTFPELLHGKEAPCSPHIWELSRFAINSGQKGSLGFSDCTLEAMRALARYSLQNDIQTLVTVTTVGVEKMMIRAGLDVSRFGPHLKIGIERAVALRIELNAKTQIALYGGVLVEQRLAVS
Kind of experiment: Modulation of Pseudomonas aeruginosa lacZ-fused lasI expressed in Escherichia coli DH5alpha co-expressing pBAD-lasR assessed as 3-oxo-C12-AHL-induced effect at 0.69 mM after 3 hrs by beta-galactosidase assay relative to control. A digest of the protocol:
(§1)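 E. coli DH5α carrying pSC11 (PlasI-lacZ translational fusion) and pJN105L (PBAD-lasR) was grown overnight in LB with ampicillin (100 μg/ml) and gentamicin (15 μg/ml), then diluted to OD600 0.150. Arabinose (0.2% w/v), 3-oxo-C12-AHL (2 μM) and test compound or DMSO were added. Cultures were shaken 3 h at 37 °C. β-Galactosidase activity was read in Miller units and expressed as % of the solvent sample. Triplicates per biological replicate, repeated at least twice; paired two-tailed t-test.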

Experiment [2] has as its target 3-(3-hydroxydecanoyloxy)decanoate synthase (Pseudomonas aeruginosa (strain ATCC 15692 / PAO1 / 1C / PRS 101 / LMG12228)) (UniProt Q51559). Kind of experiment: Modulation of Pseudomonas aeruginosa lacZ-fused rhlA expressed in Escherichia coli DH5alpha co-expressing Ptac-rhlR assessed as C4-AHL-induced effect at 0.17 mM after 4 hrs by beta-galactosidase assay relative to control. A digest of the protocol:
(§2)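 rhl reporter: E. coli DH5α carrying pECP61.5 (Ptac-rhlR, PrhlA-lacZ) was grown overnight in LB with ampicillin (100 μg/ml) only, then diluted to OD600 0.150. It was induced with 1 mM IPTG, and 2 μM C4-HSL plus compound or DMSO were added at OD600 1.0. Cultures were shaken 4 h at 37 °C. β-Galactosidase activity was read in Miller units as % of the solvent sample. Triplicates per biological replicate, at least two repeats; paired two-tailed t-test.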

For experiment [3], the target named is T1, Acyl-homoserine-lactone synthase (Pseudomonas aeruginosa (strain ATCC 15692 / PAO1 / 1C / PRS 101 / LMG12228)). Kind of experiment: Modulation of Pseudomonas aeruginosa lacZ-fused lasI expressed in Escherichia coli DH5alpha co-expressing pBAD-lasR assessed as 3-oxo-C12-AHL-induced effect at 0.52 mM after 3 hrs by beta-galactosidase assay relative to control. A digest of the protocol: as §1

The target is the same in experiment [4]. Kind of experiment: Modulation of Pseudomonas aeruginosa lacZ-fused lasI expressed in Escherichia coli DH5alpha co-expressing pBAD-lasR assessed as 3-oxo-C12-AHL-induced effect at 0.17 mM after 3 hrs by beta-galactosidase assay relative to control. A digest of the protocol:
as §1

The target of experiment [5] is 3-(3-hydroxydecanoyloxy)decanoate synthase (Pseudomonas aeruginosa (strain ATCC 15692 / PAO1 / 1C / PRS 101 / LMG12228)) (UniProt Q51559). Kind of experiment: Modulation of Pseudomonas aeruginosa lacZ-fused rhlA expressed in Escherichia coli DH5alpha co-expressing Ptac-rhlR assessed as C4-AHL-induced effect at 0.52 mM after 4 hrs by beta-galactosidase assay relative to control. A digest of the protocol:
as §2

The target is the same in experiment [6]. Kind of experiment: Modulation of Pseudomonas aeruginosa lacZ-fused rhlA expressed in Escherichia coli DH5alpha co-expressing Ptac-rhlR assessed as C4-AHL-induced effect at 0.69 mM after 4 hrs by beta-galactosidase assay relative to control. A digest of the protocol: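 E. coli DH5α carrying pECP61.5 (Ptac-rhlR, PrhlA-lacZ), grown overnight in LB with ampicillin 100 μg/ml and diluted to OD600 0.150. At OD600 1.0, 1 mM IPTG, 2 μM C4-HSL and compound or DMSO were added. Cultures were shaken 4 h at 37 °C, then β-galactosidase was read in Miller units. Activity is % of solvent sample, from triplicates per biological replicate, with at least two repeats.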

Experiment [7] has the same target. Kind of experiment: Modulation of Pseudomonas aeruginosa lacZ-fused rhlA expressed in Escherichia coli DH5alpha co-expressing Ptac-rhlR assessed as C4-AHL-induced effect at 0.34 mM after 4 hrs by beta-galactosidase assay relative to control. An outline of the steps: as §2
Experiment [8] deals with T1, Acyl-homoserine-lactone synthase (Pseudomonas aeruginosa (strain ATCC 15692 / PAO1 / 1C / PRS 101 / LMG12228)). Kind of experiment: Modulation of Pseudomonas aeruginosa lacZ-fused lasI expressed in Escherichia coli DH5alpha co-expressing pBAD-lasR assessed as 3-oxo-C12-AHL-induced effect at 0.34 mM after 3 hrs by beta-galactosidase assay relative to control. A digest of the protocol:
as §1

Experiment [9] addresses T2, Transcriptional activator protein LasR (Pseudomonas aeruginosa (strain ATCC 15692 / PAO1 / 1C / PRS 101 / LMG12228), UniProt P25084).
T2 sequence (P25084 whole entry): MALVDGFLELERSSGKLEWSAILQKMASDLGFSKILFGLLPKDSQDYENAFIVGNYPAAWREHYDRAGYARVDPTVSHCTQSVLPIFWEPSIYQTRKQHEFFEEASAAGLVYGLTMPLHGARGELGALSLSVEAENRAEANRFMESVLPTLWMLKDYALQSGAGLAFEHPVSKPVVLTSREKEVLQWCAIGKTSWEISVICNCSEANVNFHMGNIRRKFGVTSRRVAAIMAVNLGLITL
Kind of experiment: Inhibition of Pseudomonas aeruginosa LasR.

The target of experiment [10] is T1, Acyl-homoserine-lactone synthase (Pseudomonas aeruginosa (strain ATCC 15692 / PAO1 / 1C / PRS 101 / LMG12228)). Kind of experiment: Modulation of Pseudomonas aeruginosa lacZ-fused lasI expressed in Escherichia coli DH5alpha co-expressing pBAD-lasR at 0.002 mM after 3 hrs by beta-galactosidase assay relative to control. A digest of the protocol: as §1

For the molecule `CCCCCCCCCSC[C@H]1NC(O)[C@H](O)[C@@H]1O` (mixture of isomers), the Activity in experiment [1] was determined as 53%; in [2] it was 98%; in experiment [3], 71%; in [4] it was 78%; in [5], 116%; in experiment [6], 121%. For the same molecule, the Activity in experiment [7] was determined as 127%; in experiment [8], 78%.

For the molecule `CCCCCCCCCCCC(=O)N[C@H]1CCOC1=O`, the IC50 (in general, the concentration that inhibits the measured activity by half) in [9] is 40 nM.

Regarding `CCCCCCCCCCCC(=O)N[C@H]1CCSC1=O`, the IC50 in [9] turned out to be 40 nM.

As for `CCCCCCCCCC(=O)CC(=O)NC1CCCCC1=O` (configuration not stated), the IC50 in [9] worked out at 10000 nM.

Consider `CCCCCCCCCC(=O)CC(=O)N[C@H]1CCOC1=O`, for which, in [10], the Activity was 100%.
